High-throughput results deposited in PubChem by Broad Institute.
FGF22 binding = binders of human FGF22 protein, primary screen, FGF22 synaptogenesis inhibitor project, biophysical, thermal shift, single point. Fibroblast growth factor 22 (Homo sapiens), Q9HCT0. recombinant FGF22 thermal shift, SYPRO orange fluorescence; percent of sucrose octasulfate shift, DMSO zero. activity (Tm shift, normalised), % at 9.99 µM. actives 1.5% (n = 340,000). AID 651658, 2012;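 active means mean Tm shift, scaled 0 neutral to 100 positive control, at about 1.3% or above, every replicate too, limit read from the data; inconclusive means no clear call, values can overlap the other calls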
Ecoli rRNA inh = reduced GFP signal of wild-type E. coli, primary screen, bacterial rRNA inhibitor project, GFP/RFP fluorescence, OD600, single point; E. coli WT GFP vs humanized-ribosome RFP mutants, 24 h; stronger effect = lower value; DMSO median 0, no signal -100; GFP signal change (wild-type ribosome), % (no concentration beside the values); actives 1.6% (n = 350,000); AID 720706, 2013;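 active means significant combined selectivity score with lowered wild-type GFP, culture density cut under 30%, mutant RFP and density less affected; inactive means any of these conditions unmet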
Cneo AK release = Cryptococcus neoformans cell lysis inducers, primary screen, AK release luminescence, single concentration | C. neoformans lysis, adenylate kinase release luminescence, 4 h; normalised: neutral wells 0, clomiphene wells 100 | lysis activity, % at 15 µM | actives 0.2% (n = 360,000) | AID 651654, 2012;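 active means mean lysis activity across replicates of at least 80%, whatever share of replicates individually reach that level; inactive means mean lysis activity below 80%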
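read-out = cell lysis signal | test system = log-phase Cryptococcus neoformans yeast cells | input = cells at 5 × 10^6 per mL | medium = fresh YPD growth medium | signal = luminescent adenylate kinase detection reagent | timing = 4 h at 37 °C static, read 1 h later | dosing = single dose | controls = Clomiphene as positive lysis control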
ERAP1 HTS inh = human ERAP1 aminopeptidase inhibitors, primary screen, biochemical, single point, plate reader. actives 0.15% (n = 340,000). recombinant ERAP1, Leu-AMC fluorescence, 60 min. Endoplasmic reticulum aminopeptidase 1 (Homo sapiens), Q9NZ08. AID 652197, 2013. inhibition, % at 10.7 µM;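 active means mean replicate inhibition of at least 30%, or all replicates individually reaching that 30% level; inactive means mean below 30% and not every replicate reaching it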
Target sequence (Q9NZ08 whole entry, looked up): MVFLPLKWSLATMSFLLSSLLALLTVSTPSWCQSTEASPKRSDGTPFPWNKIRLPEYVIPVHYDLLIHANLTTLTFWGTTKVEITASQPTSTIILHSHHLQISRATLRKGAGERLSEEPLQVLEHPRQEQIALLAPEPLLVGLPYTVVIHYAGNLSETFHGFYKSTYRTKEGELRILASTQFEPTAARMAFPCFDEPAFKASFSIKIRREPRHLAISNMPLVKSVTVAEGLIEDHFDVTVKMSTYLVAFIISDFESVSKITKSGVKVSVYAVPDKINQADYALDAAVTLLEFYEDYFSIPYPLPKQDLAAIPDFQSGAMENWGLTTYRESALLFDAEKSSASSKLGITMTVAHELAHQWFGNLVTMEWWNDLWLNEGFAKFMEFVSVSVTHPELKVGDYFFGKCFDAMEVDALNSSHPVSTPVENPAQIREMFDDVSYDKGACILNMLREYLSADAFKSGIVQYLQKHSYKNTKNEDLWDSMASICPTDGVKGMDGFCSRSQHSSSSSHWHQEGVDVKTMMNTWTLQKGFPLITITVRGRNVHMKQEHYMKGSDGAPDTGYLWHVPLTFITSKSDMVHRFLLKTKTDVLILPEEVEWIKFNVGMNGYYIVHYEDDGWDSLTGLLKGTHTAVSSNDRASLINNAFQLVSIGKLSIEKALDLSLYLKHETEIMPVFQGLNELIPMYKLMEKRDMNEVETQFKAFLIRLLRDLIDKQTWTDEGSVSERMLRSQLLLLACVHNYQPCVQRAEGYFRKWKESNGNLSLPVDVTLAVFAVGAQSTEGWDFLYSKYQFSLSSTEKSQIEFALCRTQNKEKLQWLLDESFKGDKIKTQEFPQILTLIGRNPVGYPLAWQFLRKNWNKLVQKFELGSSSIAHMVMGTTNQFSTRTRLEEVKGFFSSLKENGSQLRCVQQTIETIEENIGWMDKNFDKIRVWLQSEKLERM
HIV Env fusion = inhibitors of HIV-1 Env-driven cell-cell fusion, primary screen, HeLa-JRFL effector, CEM21 target cells, luciferase. inhibition, % at 12.3 µM. AID 651610, 2012. actives 1.1% (n = 360,000);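 active means mean replicate inhibition score of at least 50 and every replicate individually at or above 50; inconclusive means only one of the two criteria met; inactive means mean below 50 and not all replicates reaching 50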
PGC1a acetyl inh = inhibitors of PGC1a acetylation signal, primary screen, cell-based, U2OS, AlphaScreen, inhibitor mode; AlphaScreen anti-acetyl-lysine; with virally co-expressed GCN5 acetyltransferase; inhibition, % at 15.6 µM; actives 0.17% (n = 350,000);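 active means every replicate shows inhibition of at least 40%; inconclusive means mean inhibition at least 40% but some replicate below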
A number is an active result; n = inactive; u = inconclusive; x = not tested or not shown. Shown are actives, neighbours in structure and some others; about 3.5% of the full set was active somewhere.

SMILES	FGF22 binding	Ecoli rRNA inh	Cneo AK release	ERAP1 HTS inh	HIV Env fusion	PGC1a acetyl inh
Cc1ccccc1C(=O)N[C@H](C(=O)Nc1ccc(Cl)c(Cl)c1)C(C)C	n	n	n	n	x	x
CC1(C)N=C(c2ccc(Cl)cc2Cl)C(=O)N1	x	x	n	x	n	n
CCOC(=O)c1csc(NC(=O)c2ccccc2)n1	n	n	n	n	n	n
C/C=C/c1ccc(OCC(=O)Nc2ccc(C(N)=O)cc2)c(OC)c1	43.9	n	x	n	n	x
CC(=NNC(=O)c1cccc(S(=O)(=O)N2CCCC2)c1)c1ccccc1	n	n	n	n	x	x
Cn1c(SCC(=O)N(Cc2ccccc2)C(C)(C)C)nc2ccccc21	n	-31	n	n	x	n
Cc1c(Cl)cccc1NC(=O)COC(=O)Cc1ccsc1	n	x	n	n	x	n
COc1ccc(CN(C)C[C@@H]2OCCCC[C@@H](C)Oc3ccc(NC(=O)c4ccccc4)cc3C(=O)N([C@H](C)CO)C[C@@H]2C)cc1	x	n	85.8	n	n	n
COc1n[nH]c(C(=O)Nc2nc3ccccc3s2)c1[N+](=O)[O-]	44.0	n	x	n	n	x
O=C(Nc1cc(F)ccc1F)N[C@@H]1CC[C@@H](CCn2cc(C3CC3)nn2)O[C@@H]1CO	n	n	n	n	n	n
CCCC1C(=O)Nc2ccccc2N1C(=O)c1cccc(C)c1 (stereo unspecified)	n	n	n	n	n	n
COC(=O)/C=C1/C(=O)N/C(=N\c2nc(C)cc(C)n2)N1c1ccc(OC)cc1	44	n	n	n	n	n
CCC1C(c2ccccc2)N(C)C(c2ccccc2)CC1(O)c1ccccc1 (stereo unspecified)	44	n	x	n	n	x
O=C(Nc1ccc(F)cc1)c1sccc1SCc1cccc(C(F)(F)F)c1	x	x	n	x	n	n
NC(=S)N/N=C/c1ccc(-c2cc(Cl)ccc2Cl)o1	n	-21	111	n	x	x
Cc1noc(C)c1NC(=O)N(C)C[C@H]1OCCCC[C@@H](C)Oc2ccc(NS(=O)(=O)c3ccccc3)cc2C(=O)N([C@@H](C)CO)C[C@H]1C	x	n	n	n	n	n
C[C@H](CO)N1C[C@H](C)[C@@H](CN(C)Cc2ccc(C(F)(F)F)cc2)Oc2ccc(NC(=O)Nc3cccc4ccccc34)cc2CC1=O	n	n	n	n	n	n
CCOc1ccc(C(c2c(NC(=O)c3ccco3)sc(C)c2C)N2CCOCC2)cc1 (stereo unspecified)	n	n	n	n	x	n
CC(=O)Nc1cccc(NC(=O)Nc2cccc(F)c2)c1	45	n	x	n	n	n
CCN(CCCn1c(SCC#N)nc2ccccc2c1=O)c1ccccc1	x	x	n	x	62	n
CC(=O)Nc1ccc(S(=O)(=O)N2CCN(Cc3ccccc3[N+](=O)[O-])CC2)cc1	43.9	n	x	n	n	x
Cc1cnc2c(N)cc(C)c(C)c2c1	x	n	n	n	77	n
Cc1nn(C)c(C)c1CNC(=O)Nc1cccc(Cl)c1	43	n	x	n	n	x
CC(=O)Nc1ccc(NS(=O)(=O)c2cc(Cl)sc2Cl)cc1	n	n	n	n	n	n
CC(=O)c1ccc(-n2c(C)ccc2-c2ccccc2)cc1	x	x	n	x	n	n
SMILES	FGF22 binding	Ecoli rRNA inh	Cneo AK release	ERAP1 HTS inh	HIV Env fusion	PGC1a acetyl inh
COc1ccc(C(=O)C2CCCN(C(=O)c3noc4c3CCCC4)C2)c(C)c1 (stereo unspecified)	n	n	n	n	n	x
COc1ccc(C(=O)Nc2ccc(NC(=O)c3cccs3)cc2)cc1Cl	43	n	x	n	n	n
CC(=O)Oc1ccc2oc(=O)c3c(c2c1)CCCN3C(=O)CN1CCN(c2ncccn2)CC1	x	x	n	x	x	n
COc1ccc2nc(N/C(N)=N/S(C)(=O)=O)nc(C)c2c1	n	n	n	n	60.7	n
CCN1C(=O)[C@H]2[C@H]3CN=C(SCc4ccccc4)N3[C@@](C)(C(=O)OC)[C@H]2C1=O	n	n	n	n	n	n
O=C(Nc1ccc(O)cc1C(=O)O)c1ccc(NC(=O)c2ccco2)cc1	2.1	n	n	n	n	n
CCC(=O)Nc1cccc(NC(=O)CSc2nnc(-c3ccc(NS(C)(=O)=O)cc3)n2CC)c1	x	x	n	x	n	x
